Test results taken from ChEMBL document CHEMBL5252546, “Salutaxel, a Conjugate of Docetaxel and a Muramyl Dipeptide (MDP) Analogue, Acts as Multifunctional Prodrug That Inhibits Tumor Growth and Metastasis” (J Med Chem, 2018).
The source made the active and inactive calls. The calls are words filed in the database; no cut-off is given here.

Experiments:
[1] = tested on: 4T1; test: Antitumor activity against mouse 4T1 cells implanted in BALB/c mouse assessed as decrease in S100A9 mRNA expression in lung at 20 mg/kg,iv administrated qd for 2 days by qRT-PCR analysis; type: functional, organism-based; details: time 2.0 day
How it was run: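 Day 19 after 4T1 implantation, mice randomised into five groups; iv vehicle or 20 mg/kg plus ip C12-iE-DAP (50 μg/mouse) and MDP (100 μg/mouse) once daily for 2 days; killed after 48 h; lung mRNA for MMP8, MMP9, PROK2, S100A8, S100A9 and IL-1β by qPCR; mean ± SEM.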

[2] = Drug distribution in rat adrenal gland at 4 mg/kg,iv measured by 0.25 hrs; type: ADME, organism-based; details: in vivo
How it was run: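 Rats received 4 mg/kg iv. Parent drug and released docetaxel were assayed in tissues and plasma from the first sampling at 0.25 h to 24 h. The lower limit of quantitation was 200 ng/g.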

[3] = Toxicity in BALB/c mouse xenografted with human HCT-116 cells assessed as side effects at 10 mg/kg,iv administrated once per week for 3 weeks; type: organism-based; details: in vivo, 504 h
[4] = Prodrug conversion in mouse plasma implanted with mouse 4T1 cells assessed as AUC (0-t) of docetaxel at 4 mg/kg,iv measured upto 72 hrs; type: ADME, organism-based; set-up: time < 72 hrs, dose 4 mg/kg, route iv; details: in vivo
[5] = Clearance in male Beagle dog at 4 mg/kg,iv measured upto 24 hrs; type: ADME, organism-based, Canis lupus familiaris; details: in vivo
How it was run: (§1)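 Beagle dogs were given a single iv infusion at 1, 2 or 4 mg/kg. Plasma parent drug and released docetaxel were followed over time. Cmax, Tmax, AUC, MRT, t1/2, CL and Vss were reported by sex and for all dogs combined.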

[6] = Prodrug conversion in mouse tumor implanted with mouse 4T1 cells assessed as Tmax of docetaxel at 4 mg/kg,iv measured upto 72 hrs; type: ADME, organism-based, Neoplasm; details: in vivo
[7] = Half life in Beagle dog at 2 mg/kg,iv measured upto 24 hrs; type: ADME, organism-based, Canis lupus familiaris; details: in vivo
[8] = tested on: COLO 205; test: Antiproliferative activity against human COLO 205 cells assessed inhibition of cell growth incubated for 72 hrs by SRB assay; type: functional, cell-based; details: COLO 205, 72 h
[9] = Cmax in rat at 8 mg/kg,iv measured upto 24 hrs; type: ADME, organism-based; set-up: time < 24 hrs, dose 8 mg/kg, route iv; details: in vivo
How it was run: (§2)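 Rats were given a single iv injection at 2, 4 or 8 mg/kg. Plasma parent drug and released docetaxel were followed over time. Cmax, Tmax, AUC, MRT, t1/2, CL and Vss were reported for males, females and all animals combined.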

[10] = Stability in human plasma assessed as compound remaining at 1 uM incubated for 6 hrs; type: ADME, cell-free
[11] = Chronic toxicity in male Beagle dog at 3 to 18 mg/kg,iv administered once per week for 30 days; type: organism-based, Canis lupus familiaris; details: in vivo, 720 h, dose 3-18 mg/kg, time 30 day
How it was run: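 Long-term toxicity: rats given iv 2, 4 or 8 mg/kg and dogs 3, 6 or 18 mg/kg once weekly over 30 days; toxicokinetics recorded; highest non-severely toxic dose determined by sex.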

[12] = AUC (0-t) in mouse tumor implanted with mouse 4T1 cells at 10 mg/kg,iv measured upto 72 hrs; type: ADME, organism-based, Neoplasm; set-up: time < 72 hrs, dose 10 mg/kg, route iv
How it was run: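 4T1 tumor-bearing mice (4T1 cells implanted in the mammary fat pad) received a single iv dose of 10 mg/kg. Plasma and tumor tissue were sampled up to 72 h, with n = 6. Levels of parent and of released docetaxel were measured. AUC came from noncompartmental analysis, reported as mean ± SD.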

[13] = Cmax in female Beagle dog at 4 mg/kg,iv measured upto 24 hrs; type: ADME, organism-based, Canis lupus familiaris; set-up: time < 24 hrs, dose 4 mg/kg, route iv; details: in vivo; how it was run: as §1
[14] = AUC (0-infinity) in female rat at 2 mg/kg,iv measured upto 24 hrs; type: ADME, organism-based; set-up: time < 24 hrs, dose 2 mg/kg, route iv; details: in vivo
How it was run: (§3)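 Single iv dose: rats 2, 4 or 8 mg/kg by intravenous injection; Beagle dogs 1, 2 or 4 mg/kg by intravenous infusion. Plasma concentration–time data were analysed by sex and pooled. Reported parameters: Cmax, Tmax, AUC0−t, AUC0−∞, MRT0−∞, t1/2, CL, Vss, given as mean ± SD.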

[15] = Clearance in male Beagle dog at 2 mg/kg,iv measured upto 24 hrs; type: ADME, organism-based, Canis lupus familiaris; details: in vivo; how it was run: as §1
[16] = MRT (0 to infinity) in male Beagle dog at 4 mg/kg,iv measured upto 24 hrs; type: ADME, organism-based, Canis lupus familiaris; details: in vivo
[17] = Stability in rat hepatocyte assessed as compound remaining at 3 uM incubated upto 120 mins; type: ADME, cell-based; details: hepatocytes, 2 h
[18] = tested on: BT-474; test: Antiproliferative activity against human BT-474 cells assessed inhibition of cell growth incubated for 72 hrs by SRB assay; type: functional, cell-based; details: BT-474, 72 h
[19] = Cmax in female rat at 2 mg/kg,iv measured upto 24 hrs; type: ADME, organism-based; set-up: time < 24 hrs, dose 2 mg/kg, route iv; details: in vivo; how it was run: as §2
[20] = AUC (0-infinity) in female Beagle dog at 2 mg/kg,iv measured upto 24 hrs; type: ADME, organism-based, Canis lupus familiaris; set-up: time < 24 hrs, dose 2 mg/kg, route iv; details: in vivo; how it was run: as §3
[21] = MRT (0 to infinity) in rat at 8 mg/kg,iv measured upto 24 hrs; type: ADME, organism-based; details: in vivo
[22] = Volume of distribution at steady state in rat at 4 mg/kg,iv measured upto 24 hrs; type: ADME, organism-based; details: in vivo, read-out: Vdss
[23] = tested on: 4T1; test: Synergistic antitumor activity against mouse 4T1 cells xenografted with BALB/c mouse assessed as decrease in tumor volume at 10 mg/kg,iv administrated in combination with doxorubicin once per week for 4 weeks; type: functional, organism-based
[24] = Cmax in mouse tumor implanted with mouse 4T1 cells at 5.7 mg/kg,iv measured upto 72 hrs; type: ADME, organism-based, Neoplasm; set-up: time < 72 hrs, dose 5.7 mg/kg, route iv
[25] = Drug concentration in plasma of Beagle dog at 1.14 mg/kg,iv measured upto 24 hrs; type: ADME, organism-based, Canis lupus familiaris; details: in vivo
How it was run: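 Taxane given as a single intravenous dose: 2.28 mg/kg to rats by injection and 1.14 mg/kg to Beagle dogs by infusion. Plasma concentrations were then measured.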

[26] = Toxicity in BALB/c mouse xenografted with human A549/Taxol cells assessed as body weight loss at 5.7 mg/kg,iv administrated once per week for 3 weeks; type: organism-based, A549/TR; details: in vivo, 504 h
How it was run: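 Nude BALB/c nu/nu mice received subcutaneous human tumour cells into the right flank. Dosing started at mean tumour volume of 100–120 mm3, iv once weekly for 3 weeks; the taxane arm was an equimolar control. Body weight and overt side effects were monitored. Mean ± SEM, n = 8.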

[27] = tested on: 4T1; test: Antitumor activity against mouse 4T1 cells implanted in BALB/c mouse assessed as decrease in lung metastasis at 5.7 mg/kg,iv administrated once per week for 4 weeks in presence of MDA-205 by H and E staining based assay; type: functional, organism-based
How it was run: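 BALB/c mice bearing orthotopic mammary fat pad 4T1 tumors, dosed iv weekly for 4 weeks with saline vehicle as control. Lung sections stained with hematoxylin and eosin and examined by light microscopy at 40× for metastasis, inflammatory infiltration and alveolar wall thickening.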

[28] = tested on: 4T1; test: Antitumor activity against mouse 4T1 cells xenografted with BALB/c mouse assessed as inhibition of tumor growth at 5.7 mg/kg,iv administrated once per week for 4 weeks; type: functional; details: 4T1, 672 h
How it was run: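 4T1 cells injected into mammary fat pads of BALB/c mice. Dosing iv once per week for 4 weeks, saline vehicle; single-agent arms were given alone or with the peptide component (5b or 6). Endpoints were body weight, tumour volume, tumour weight, lung metastatic nodule count and lung metastasis score. Mean ± SEM, n = 10; ANOVA and Student's t test.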

[29] = tested on: 4T1; test: Antitumor activity against mouse 4T1 cells implanted in BALB/c mouse assessed as decrease in serum TIMP-1 level at 5.7 mg/kg,iv administrated once per week for 4 weeks in presence of MDA-205 by ELISA; type: functional, organism-based

## CC(=O)O[C@@]12CO[C@@H]1C[C@H](O)[C@@]1(C)C(=O)[C@H](O)C3=C(C)[C@@H](OC(=O)[C@H](OC(=O)CCC(=O)NCCCC[C@H](NC(=O)CC[C@@H](NC(=O)[C@H](C)NC(=O)/C=C/c4ccc(F)cc4Cl)C(N)=O)C(=O)O)[C@@H](NC(=O)OC(C)(C)C)c4ccccc4)C[C@@](O)([C@@H](OC(=O)c4ccccc4)[C@H]21)C3(C)C
[1]
  Activity: Active
[2]
  Drug uptake: Active
[3]
  Activity: Non-Toxic
[4]
  AUCt: 8.43 µM·h
[5]
  clearance: 4.56 mL/min/kg
[6]
  Tmax: 30 min
[7]
  half-life: 30.5 min
[8]
  IC50: 16.3 nM
[9]
  Cmax: 62200 ng/mL
[10]
  Stability: Stable
[11]
  Activity: Non-Toxic
[12]
  AUC(0-t) at 72 h: 0.11 µM·h
[13]
  Cmax: 30800 ng/mL
[14]
  AUC(0-inf): 4330 ng·h/mL
[15]
  clearance: 7.13 mL/min/kg
[16]
  MRT inf: 16.5 min
[17]
  Stability: Stable
[18]
  IC50: 16.3 nM
[19]
  Cmax: 14600 ng/mL
[20]
  AUC(0-inf): 7020 ng·h/mL
[21]
  MRT inf: 33.1 min
[22]
  Vd: 0.076 L/kg
[23]
  Activity: Active

## CC(=O)O[C@@]12CO[C@@H]1C[C@H](O)[C@@]1(C)C(=O)[C@H](O)C3=C(C)[C@@H](OC(=O)[C@H](O)[C@@H](NC(=O)OC(C)(C)C)c4ccccc4)C[C@@](O)([C@@H](OC(=O)c4ccccc4)[C@H]21)C3(C)C [DOCETAXEL ANHYDROUS]
[24]
  Cmax: 950 nM
[25]
  Drug uptake: 0.8%
[26]
  Activity: Non-Toxic
[27]
  Activity: Active
[28]
  inhibition in vivo at 5.7 mg/kg: 19.6%
[29]
  Activity: Active
